# Rows were chosen to be rich in hits. Some 2.9% of all compounds tested hit in one or more screens of this group.
# HTRA1 inhibitor: HTRA1 serine protease inhibitors, primary screen, biochemical, fluorescence polarization, HTS | Q92743 | recombinant HTRA1, FP-rhodamine activity-based probe | inhibition, % at 5.96 µM | 340,000 tested, 0.5% active; in the data active means inhibition above about 36%;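 further: 0% = enzyme with DMSO and 100% = wells lacking enzyme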
# TCR-CD3 inh: inhibitors of human TCR-CD3 interaction, primary screen, biochemical, fluorescence, TAMRA-labeled TCR probe | AID 651800, 2012 | T-cell receptor (TCR) | inhibition, % at 9.4 µM | 360,000 tested, 0.37% active; in the data active means inhibition above about 19%;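 further: recombinant mutant TCR 2C K166C tagged with TAMRA read by polarization; 0% = receptor in buffer alone and 100% = receptor with positive control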
# SIAE inh: human SIAE inhibitors, primary screen, biochemical, fluorescence polarization, FP-Rh probe, 1536-well HTS | Sialate O-acetylesterase (Homo sapiens), Q9HAT2 | inhibition, % at 9.66 µM | AID 1053197, 2014 | SIAE FP-Rh probe binding | 370,000 tested, 0.69% active;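 active means inhibition above a cutoff: mean of compounds within the control limits plus 3 SD of those, cut at about 17% in these data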;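 further: 0% = plate median of compound wells and 100% = probe without SIAE protein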
# PRMT1 FP inh: PRMT1 methyltransferase inhibitors, primary screen, biochemical, fluorescence polarization; Protein arginine N-methyltransferase 1 (Homo sapiens), Q99873; recombinant PRMT1, activity-based probe fluorescence polarization; inhibition, % at 2.79 µM; 370,000 tested, 1.3% active; AID 652257, 2013;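 active means inhibition above about 21% made by adding two undisclosed values, limit read from the data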
# mABHD4 FP: ABHD4 inhibitors, primary screen, biochemical, fluorescence polarization, mouse; AID 720543, 2013; 370,000 tested, 0.54% active; purified mABHD4, FP-Rh probe fluorescence polarization; inhibition, % at 8.92 µM;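 active means inhibition exceeding the mean over every tested compound plus 3 SD, cut at about 30% in these data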;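 further: 0% = plate median of compound wells and 100% = S159A mutant with DMSO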
#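 Assay system: mouse ABHD4 enzyme, wild type / Also added: fluorescent activity-based probe FP-Rh / Doses: single nominal dose of 8.92 µM, 0.89% DMSO final / Timing: 45 min compound pre-incubation plus 60 min probe step, 25 °C / Signal: FP readout, ex 525 nm / em 598 nm / Control set: S159A mutant/DMSO as 100%, compound-well median as 0%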
# ATG4B inhibitor: ATG4B protease inhibitors, primary screen, biochemical, fluorescence, uHTS. Cysteine protease ATG4B (Homo sapiens), Q9Y4P1. ATG4B cleavage of LC3-PLA2, NBD-HPC fluorescence, 1 h. inhibition, % at 8.33 µM. 340,000 tested, 0.51% active; in the data active means inhibition above about 40%
# Target sequence (Q9Y4P1 whole entry, looked up): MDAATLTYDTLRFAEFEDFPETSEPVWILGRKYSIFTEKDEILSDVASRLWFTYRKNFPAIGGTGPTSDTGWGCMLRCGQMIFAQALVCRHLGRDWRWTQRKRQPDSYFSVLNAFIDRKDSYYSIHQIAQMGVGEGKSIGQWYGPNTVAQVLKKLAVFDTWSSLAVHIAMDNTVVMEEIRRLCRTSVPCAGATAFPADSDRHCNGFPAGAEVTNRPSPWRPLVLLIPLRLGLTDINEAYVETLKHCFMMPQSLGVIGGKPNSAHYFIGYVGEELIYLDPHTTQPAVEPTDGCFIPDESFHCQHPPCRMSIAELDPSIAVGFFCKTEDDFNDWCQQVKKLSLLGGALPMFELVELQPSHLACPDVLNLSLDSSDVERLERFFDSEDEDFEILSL
# SIAE inh conf: human SIAE inhibitors, retest, confirmation, biochemical, fluorescence polarization, FP-Rh probe, triplicate. SIAE FP-Rh activity-based probe. shares compounds with SIAE inh. 2,300 tested, 13% active. inhibition, % at 9.66 µM;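 active means mean inhibition of the replicates above the hit cutoff set in the primary screen, cut at about 17% in these data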;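 further: 0% = SIAE with DMSO and probe and 100% = probe without SIAE; inhibitors lower polarization as more probe stays unbound to SIAE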
# * = called active by the depositor; / = not tested or not shown.
SMILES,HTRA1 inhibitor,TCR-CD3 inh,SIAE inh,PRMT1 FP inh,mABHD4 FP,ATG4B inhibitor,SIAE inh conf
COc1ccc(C#Cc2ccc3c(c2)[C@H]2[C@H](CCN2S(=O)(=O)c2ccccc2F)[C@H](CO)N3C)cc1,/,/,2.3,0.0,6.5,/,/
COC(=O)[C@]12C[C@H](CC(=O)N3CCC(c4ccccc4)CC3)C(=O)N(Cc3ccccc3)C1=C[C@H](C1CCCC1)O[C@@H]2C,/,-4.8,-2.9,-3.2,3.7,/,/
O=C(NCCC1=CCCCC1)c1cc(COc2ccc(F)cc2Cl)on1,-31.9,-3.4,-4.4,1.7,-3.5,17.5,/
CCC(c1nnc(SCC(=O)NC2CCCCC2)n1Cc1ccccc1)N(C)C (configuration not stated),-1.4,-6.1,19.2*,-3.7,-1.2,-11.8,1.0
CC(=O)CSc1ccc(S(=O)(=O)N2CCN(C)CC2)cn1,0.6,-1.2,23.4*,6.8,-0.8,4.2,-2.0
NCc1ccc(OCCCN2CCC(C(O)(C3=CCCC3)c3ccccc3)CC2)cc1 (configuration not stated),/,5.5,9.4,-1.0,0.3,/,/
CCCc1cc(=O)oc2c(CN3CCCC3)c(O)c(Cl)cc12,5.1,9.0,19.9*,-1.9,6.7,-3.4,4.1
CC(OC(=O)c1ccc(Cl)nc1)C(=O)N1CCc2ccccc21 (configuration not stated),0.1,-4.8,18.7*,2.3,-1.6,2.8,2.3
O=c1c2ccccc2oc2cc(Br)ccc12,-13.6,2.0,19.7*,-0.1,2.0,-2.1,4.1
O=C(CSc1ccc(Cl)cc1)NC1=NN(c2ccccc2)C(=O)C1,5.0,0.2,24.7*,1.1,21.1,11.7,-2.5
CCC/C(=N/NC(=O)c1ccccc1Cl)c1ccccc1,-2.5,3.3,17.4*,-6.7,1.1,-3.0,0.0
O=C(O)c1cccc(-n2c(/C=C/c3ccccc3)nc3ccccc3c2=O)c1,-6.4,4.2,-9.9,1.0,-14.3,-0.2,/
COc1cc(O)c2c(=O)c3c(O[C@H]4O[C@@H](CO)[C@H](O)[C@@H](O)[C@@H]4O)ccc(O)c3oc2c1,2.3,-5.9,0.4,-0.7,4.6,-8.1,/
CCSc1nnc(-c2ccco2)n1C,/,/,3.2,-4.6,-1.6,/,/
O=C(O)c1cccc(-n2sc3ccccc3c2=O)c1,-1.2,-0.9,18.4*,93.0*,-8.9,-11.9,0.2
CCC(=O)NC(c1ccco1)c1cc(Cl)c2cccnc2c1OC (configuration not stated),-3.4,-3.5,0.2,0.6,10.7,-7.4,/
OC(c1cc(C(F)(F)F)nc2c(C(F)(F)F)cccc12)C1CCCCN1 (configuration not stated),12.3,2.6,-4.9,-5.2,18.4,0.6,/
Cc1c(Cl)cccc1NC(=O)CC1SCCNC1=O (configuration not stated),2.3,0.3,-3.4,6.6,3.2,5.0,/
CCOC(=O)c1sc(Nc2nc3c(F)cccc3s2)cc1C,-4.8,-0.1,4.0,-1.3,4.9,-6.0,/
C[C@H]1CCCN1c1ccc2c(c1)OCCCN(C1CC1)S2(=O)=O,/,/,0.7,-5.5,4.0,/,/
O=C(c1ccccc1)N1N=C(c2cccs2)CC1c1ccccc1O (configuration not stated),-42.1,4.8,-10.9,-7.4,-21.9,-6.1,/
Cc1ccc2c(c1)-c1c(cnn1CC(=O)NCCc1cccc(F)c1)CO2,/,/,-2.5,0.9,-0.5,/,/
O=C(c1ccc(F)cc1F)N1CCC(Oc2cccnc2)CC1,/,/,-1.6,-8.0,-0.9,/,/
CC1=C(C(=O)N(C(C)C)C(C)C)CC(CC(=O)NCc2cccs2)C(=O)N1CCCN1CCCC1=O (configuration not stated),/,-6.3,20.8*,4.9,5.3,/,0.4
CCOC(=O)c1cnc(SCC(=O)OCC(=O)NC2CCS(=O)(=O)C2)nc1N (configuration not stated),-2.1,-2.9,18.0*,-0.5,6.0,7.5,-5.3
SMILES,HTRA1 inhibitor,TCR-CD3 inh,SIAE inh,PRMT1 FP inh,mABHD4 FP,ATG4B inhibitor,SIAE inh conf
CCNC(=S)NN=C1c2ccccc2-c2ccccc21,-33.0,-2.6,24.1*,4.3,-1.4,-12.1,4.0
O=C(CSc1nnc(-c2cccnc2)n1-c1ccc(Cl)cc1)Nc1cccc2ccccc12,/,/,4.9,-0.6,1.6,/,/
CC(=O)Nc1ccc(N2C(=O)CC(Sc3nc4ccccc4s3)C2=O)cc1 (configuration not stated),-3.5,-0.9,3.4,16.4,-4.0,-7.2,/
COc1ccc(CN2C(=O)C(CC(C)C)Nc3ncnc(N4CCN(c5ccccn5)CC4)c32)cc1 (configuration not stated),-8.8,-3.5,18.1*,-0.7,-6.8,-4.0,0.2
CCNC(=S)NNC(=O)c1ccc(OC)cc1,3.1,2.4,17.4*,-2.0,-4.3,2.9,7.0
COc1c2c(cc3c1c(=O)c1ccccc1n3C)OCO2,/,6.4,1.6,3.1,0.9,/,/
CC(=O)NC(c1cc(Cl)c2ccccc2c1O)C(C)C (configuration not stated),-11.4,-1.1,13.6,-0.2,-6.8,-7.0,/
CCCc1nc2ccc(Cl)cn2c1Cc1ccc(C)cc1,/,4.6,18.0*,-1.5,5.8,/,4.1
COc1ccc(-c2nc(C#N)c(N3CCC(C(N)=O)CC3)o2)cc1,0.9,5.6,-2.3,0.4,0.9,-3.9,/
COC(=O)[C@@]12CCCCC=C1N(CCc1ccc(Cl)cc1)C(=O)[C@H]2CC(=O)NCc1cccc2ccccc12,/,/,-7.5,3.0,-5.4,/,/
O=[N+]([O-])c1ccc2c(c1)C=C1CCCCC1(N1CCCC1)O2 (configuration not stated),0.2,-2.8,21.4*,-2.0,-2.6,2.4,-3.5
CC(Sc1nnc(NC2CCCCC2)s1)C(=O)Nc1ccc2c(c1)C(=O)c1ccccc1C2=O (configuration not stated),10.4,-3.8,23.6*,0.2,10.5,18.3,-24.8
Cc1ccc(C)c(C(=O)CN2Cc3ccccc3C2=O)c1,0.8,0.3,22.6*,-4.5,1.0,-1.6,-4.3
FC(F)(F)C(F)(F)c1nnc2ccc(-n3ccnc3)nn12,4.9,8.1,17.1*,-0.7,8.0,-0.1,2.6

# Screening data from PubChem.
